{"source": "the RNAGym collection of RNA variant scans (doi:10.1126/science.aae0568)", "parents": {"B1": {"name": "tRNA (parent)", "chain": "GUUCCGUUGGCGUAAUGGUAACGCGUCUCCCUCCUAAGGAGAAGACUGCGGGUUCGAGUCCCGUACGGAACG"}}, "note": "Variants at the floor of the assay were thinned out."}
{"variants_of": "B1", "assay": "yeast fitness relative to wild type (ratio to wild type); higher = fitter; tRNA-Arg(CCU), competitive growth, 37 C, YPD", "outline": "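Start and end populations of a pooled competition were compared by 100-nucleotide paired-end sequencing of gene amplicons. The Saccharomyces cerevisiae strains carried tRNA-Arg(CCU) gene variants at the native genomic locus, synthesised with a 3% per-site mutation rate at 69 sites, and competed in YPD at 37°C for 24 hours in six parallel replicates. Darwinian fitness relative to wild type was based on the change in genotype frequencies. Genotypes required ≥ 100 starting reads, and estimates < 0.5 were set to 0.5.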"}
{"variant": "G39C G52A G68A", "yeast fitness": "≤ 0.5"}
{"variant": "A21U C33U G50A", "yeast fitness": 0.621}
{"variant": "A15C C22A G25C U28A A36U A70G", "yeast fitness": "≤ 0.5"}
{"variant": "C30G G58A A69U", "yeast fitness": 0.535}
{"variant": "A21U C30U A42C C55U", "yeast fitness": "≤ 0.5"}
{"variant": "C11G C31A G39A G48A A57G A65G", "yeast fitness": "≤ 0.5"}
{"variant": "U8G U13C A36C U53C", "yeast fitness": "≤ 0.5"}
{"variant": "C4G U8G C24A C31G G50A A69U", "yeast fitness": "≤ 0.5"}
{"variant": "U28A A69C", "yeast fitness": 0.88}
{"variant": "C55A C66U", "yeast fitness": 0.694}
{"variant": "G63C A69U", "yeast fitness": 0.709}
{"variant": "C29U G68A", "yeast fitness": 0.937}
{"variant": "U26A C33A A45C A65U G67C", "yeast fitness": "≤ 0.5"}
{"variant": "A21U A42G", "yeast fitness": 0.583}
{"variant": "C29G C31A U47A U59A C60U C62G C66U", "yeast fitness": "≤ 0.5"}
{"variant": "C4G C31G C55U", "yeast fitness": 0.516}
{"variant": "U8C C31U", "yeast fitness": 1.07}
{"variant": "A43G C55A", "yeast fitness": 0.599}
{"variant": "A14U A21C U54G", "yeast fitness": "≤ 0.5"}
{"variant": "A15C U26G U28C A37G G41A C49G C62U", "yeast fitness": "≤ 0.5"}
{"variant": "C5U A15U U54A C55U C66A", "yeast fitness": "≤ 0.5"}
{"variant": "U13C A57U C62U", "yeast fitness": "≤ 0.5"}
{"variant": "C4G C60U", "yeast fitness": 0.817}
{"variant": "G25A A40C A65C", "yeast fitness": 0.739}
{"variant": "C5U A15U C30G C33G A40G A43U", "yeast fitness": "≤ 0.5"}
{"variant": "A21G A57C", "yeast fitness": 0.709}
{"variant": "C30U G44A A65C", "yeast fitness": 0.553}
{"variant": "C33A A45G A70U", "yeast fitness": 0.638}
{"variant": "A40U A45U G67C", "yeast fitness": 0.582}
{"variant": "C22U A36C", "yeast fitness": 0.616}
{"variant": "G10A A45C G50C G51C C55U G68A A70C", "yeast fitness": "≤ 0.5"}
{"variant": "G6A C33U G56C C60U", "yeast fitness": "≤ 0.5"}
{"variant": "U19C C46U A69U", "yeast fitness": 0.804}
{"variant": "G10C C27U G38A C46G G63A", "yeast fitness": "≤ 0.5"}
{"variant": "G9A C22A C61U", "yeast fitness": 0.622}
{"variant": "A37G G39A A45C", "yeast fitness": 0.635}
{"variant": "C4G C5G C11A A69C A70C", "yeast fitness": "≤ 0.5"}
{"variant": "A20U C22G U47C", "yeast fitness": "≤ 0.5"}
{"variant": "G41A G63A", "yeast fitness": 0.893}
{"variant": "C30A A69C", "yeast fitness": 1.03}
{"variant": "U2C U53A", "yeast fitness": 0.7}
{"variant": "A43U C49U", "yeast fitness": 1.09}
{"variant": "G48A G50A", "yeast fitness": 0.973}
{"variant": "U13G G18C C30U C33G U47G", "yeast fitness": 0.578}
{"variant": "C29A", "yeast fitness": 0.631}
{"variant": "C5G U7C G56A A57U C62G", "yeast fitness": "≤ 0.5"}
{"variant": "C22U C30G G51C G56U", "yeast fitness": "≤ 0.5"}
{"variant": "C31U A36C U53C", "yeast fitness": 0.569}
{"variant": "U7G C22U G51C G58A", "yeast fitness": "≤ 0.5"}
{"variant": "U32G C62A", "yeast fitness": 0.512}
{"variant": "G10C U32A", "yeast fitness": 0.53}
{"variant": "C27A U64A", "yeast fitness": 0.748}
{"variant": "U8A U47C A57C U64C", "yeast fitness": "≤ 0.5"}
{"variant": "C11A A36G C49G C60U G68A", "yeast fitness": "≤ 0.5"}
{"variant": "U8C A20G C61G", "yeast fitness": "≤ 0.5"}
{"variant": "G23A C27U A37U C60U C61A", "yeast fitness": "≤ 0.5"}
{"variant": "C24U C27A C30U G68C", "yeast fitness": "≤ 0.5"}
{"variant": "G10C U13A G25A", "yeast fitness": 0.534}
{"variant": "G6C U13A U54A A57C", "yeast fitness": "≤ 0.5"}
{"variant": "U3A C4U G25C", "yeast fitness": "≤ 0.5"}
{"variant": "G17A C34U C46G A65U", "yeast fitness": "≤ 0.5"}
{"variant": "A21U C30U C46U A69U", "yeast fitness": "≤ 0.5"}
{"variant": "G25A G41A G51C C60U", "yeast fitness": "≤ 0.5"}
{"variant": "C27U G41A U47C", "yeast fitness": 1.08}
{"variant": "A15U U28C", "yeast fitness": 0.772}
{"variant": "G10A C66A G67C", "yeast fitness": "≤ 0.5"}
{"variant": "C5U C11A A43U C66U", "yeast fitness": 0.621}
{"variant": "U7C C61G A65C", "yeast fitness": "≤ 0.5"}
{"variant": "U28A C31A G51C", "yeast fitness": "≤ 0.5"}
{"variant": "A21U A43U", "yeast fitness": 0.901}
{"variant": "G10C U26A C27U C31G A42U U47A U53C", "yeast fitness": 0.721}
{"variant": "U35G A70C", "yeast fitness": 0.711}
{"variant": "C4G U19A A21G G52C C55G", "yeast fitness": "≤ 0.5"}
{"variant": "A43U U47A", "yeast fitness": 0.799}
{"variant": "C5U A14U G17C C33U G52C G63A", "yeast fitness": "≤ 0.5"}
{"variant": "U13A A43C A57C A70U", "yeast fitness": 0.551}
{"variant": "G10C A36U A69U", "yeast fitness": "≤ 0.5"}
{"variant": "U8C A42G G51U A57U", "yeast fitness": "≤ 0.5"}
{"variant": "C24G G25C A40C A42U U47A C61G C66G", "yeast fitness": 0.509}
{"variant": "U13A G23A A36C G38A C61G", "yeast fitness": "≤ 0.5"}
{"variant": "C11A U19C C60U", "yeast fitness": "≤ 0.5"}
{"variant": "U19A G48A A69U", "yeast fitness": 0.966}
{"variant": "G12C G17C C22A A42C", "yeast fitness": "≤ 0.5"}
{"variant": "C5G U35G A43G C49U G63A A65U", "yeast fitness": "≤ 0.5"}
